Active and inactive are the calls of the source. The rule behind the calls is not given here.
Key:
[1] = target: Ephrin type-A receptor 5 (Homo sapiens) (UniProt P54756); assay: Inhibition of human EPHA5 at 0.5 uM relative to control
[2] = test system: HUVEC; assay: Growth inhibition of HUVEC at 10 uM after 72 hrs by CellTiter-Glo assay relative to control; type: functional; conditions: Homo sapiens, read-out: GI
Method in brief: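 Cells in exponential phase seeded at 2000–4000 cells/well, then exposed 72 h at 37 °C, 5% CO2 with 0.1% final DMSO. Single-point screen at 10 μM final. […] Read-out was CellTiter-Glo luminescence.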

[3] = test system: A549; assay: Cytotoxicity against human A549 cells after 48 hrs by SRB assay; type: functional; conditions: A549, 48 h
Method in brief: (§1)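 NCI-60 panel; cells grown in RPMI 1640 with 5% FBS and 2 mM L-glutamine, plated at 5000–40 000 cells/well by doubling time, preincubated 24 h (37 °C, 5% CO2). Drug added at five concentrations, 1-log steps from 10−4 to 10−8 M, for 48 h. Fixed with TCA, stained with 0.4% SRB, absorbance read at 515 nm. Percent growth computed against time-zero and untreated controls; GI50, TGI and LC50 derived.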

[4] = test system: NCI-H522; assay: Cytotoxicity against human NCI-H522 cells after 48 hrs by SRB assay; type: functional; conditions: NCI-H522, 48 h; method in brief: as §1
[5] = test system: Leukemia cell; assay: Potency index, ratio of sorafenib GI50 to test compound GI50 for human leukemia cells; type: functional
Method in brief: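 GI50 is the concentration giving 50% reduction in net protein increase relative to control. Potency index is the reference-drug GI50 divided by the test-compound GI50.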

[6] = test system: Malme-3M; assay: Cytotoxicity against human MALME-3M cells after 48 hrs by SRB assay; type: functional; method in brief: as §1
[7] = test system: M14; assay: Cytotoxicity against human M14 cells after 48 hrs by SRB assay; type: functional; conditions: M14, 48 h; method in brief: as §1
[8] = test system: BT-549; assay: Cytotoxicity against human BT549 cells after 48 hrs by SRB assay; type: functional; conditions: BT-549, 48 h; method in brief: as §1
[9] = test system: RPMI-8226; assay: Cytotoxicity against human RPMI8226 cells after 48 hrs by SRB assay; type: functional; conditions: RPMI-8226, 48 h; method in brief: as §1
[10] = test system: HL-60(TB); assay: Cytotoxicity against human HL-60(TB) cells after 48 hrs by SRB assay; type: functional; conditions: HL-60, 48 h
Method in brief: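 NCI-60 panel screen. Cells grown in RPMI 1640 with 5% FBS and 2 mM L-glutamine, plated at 5000–40 000 cells/well by doubling time, and preincubated 24 h at 37 °C in 5% CO2; Tz plates fixed at drug addition. Five concentrations, 1-log steps from 10−4 to 10−8 M, for 48 h. Suspension cells fixed with TCA (16% final), stained with 0.4% SRB, read at 515 nm. GI50, TGI and LC50 from percent-growth formulas.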

[11] = test system: NCI-H226; assay: Cytotoxicity against human NCI-H226 cells after 48 hrs by SRB assay; type: functional; conditions: NCI-H226, 48 h; method in brief: as §1
[12] = test system: MCF7; assay: Cytotoxicity against human MCF7 cells after 48 hrs by SRB assay; type: functional; conditions: MCF7, 48 h; method in brief: as §1
[13] = test system: IGROV-1; assay: Cytotoxicity against human IGROV1 cells after 48 hrs by SRB assay; type: functional; conditions: IGROV-1, 48 h; method in brief: as §1
[14] = test system: PC-3; assay: Cytotoxicity against human PC3 cells after 48 hrs by SRB assay; type: functional; conditions: PC-3, 48 h; method in brief: as §1
[15] = test system: 786-0; assay: Cytotoxicity against human 786-0 cells after 48 hrs by SRB assay; type: functional; conditions: 786-0, 48 h; method in brief: as §1
[16] = test system: SK-OV-3; assay: Cytotoxicity against human SKOV3 cells after 48 hrs by SRB assay; type: functional; conditions: SK-OV-3, 48 h; method in brief: as §1
[17] = test system: COLO 205; assay: Cytotoxicity against human COLO205 cells after 48 hrs by SRB assay; type: functional; conditions: COLO 205, 48 h; method in brief: as §1
[18] = test system: DU-145; assay: Cytotoxicity against human DU145 cells after 48 hrs by SRB assay; type: functional; conditions: DU-145, 48 h; method in brief: as §1
[19] = test system: NCI-H322M; assay: Cytotoxicity against human NCI-H322M cells after 48 hrs by SRB assay; type: functional; method in brief: as §1
[20] = test system: OVCAR-3; assay: Cytotoxicity against human OVCAR3 cells after 48 hrs by SRB assay; type: functional; conditions: OVCAR-3, 48 h; method in brief: as §1
[21] = organism: Homo sapiens; assay: Inhibition of human DDR at 0.5 uM relative to control
[22] = target: Receptor-type tyrosine-protein kinase FLT3 (Homo sapiens) (UniProt P36888); assay: Inhibition of human Flt3 at 0.5 uM relative to control
Chain of Receptor-type tyrosine-protein kinase FLT3 (Homo sapiens) (P36888 whole entry): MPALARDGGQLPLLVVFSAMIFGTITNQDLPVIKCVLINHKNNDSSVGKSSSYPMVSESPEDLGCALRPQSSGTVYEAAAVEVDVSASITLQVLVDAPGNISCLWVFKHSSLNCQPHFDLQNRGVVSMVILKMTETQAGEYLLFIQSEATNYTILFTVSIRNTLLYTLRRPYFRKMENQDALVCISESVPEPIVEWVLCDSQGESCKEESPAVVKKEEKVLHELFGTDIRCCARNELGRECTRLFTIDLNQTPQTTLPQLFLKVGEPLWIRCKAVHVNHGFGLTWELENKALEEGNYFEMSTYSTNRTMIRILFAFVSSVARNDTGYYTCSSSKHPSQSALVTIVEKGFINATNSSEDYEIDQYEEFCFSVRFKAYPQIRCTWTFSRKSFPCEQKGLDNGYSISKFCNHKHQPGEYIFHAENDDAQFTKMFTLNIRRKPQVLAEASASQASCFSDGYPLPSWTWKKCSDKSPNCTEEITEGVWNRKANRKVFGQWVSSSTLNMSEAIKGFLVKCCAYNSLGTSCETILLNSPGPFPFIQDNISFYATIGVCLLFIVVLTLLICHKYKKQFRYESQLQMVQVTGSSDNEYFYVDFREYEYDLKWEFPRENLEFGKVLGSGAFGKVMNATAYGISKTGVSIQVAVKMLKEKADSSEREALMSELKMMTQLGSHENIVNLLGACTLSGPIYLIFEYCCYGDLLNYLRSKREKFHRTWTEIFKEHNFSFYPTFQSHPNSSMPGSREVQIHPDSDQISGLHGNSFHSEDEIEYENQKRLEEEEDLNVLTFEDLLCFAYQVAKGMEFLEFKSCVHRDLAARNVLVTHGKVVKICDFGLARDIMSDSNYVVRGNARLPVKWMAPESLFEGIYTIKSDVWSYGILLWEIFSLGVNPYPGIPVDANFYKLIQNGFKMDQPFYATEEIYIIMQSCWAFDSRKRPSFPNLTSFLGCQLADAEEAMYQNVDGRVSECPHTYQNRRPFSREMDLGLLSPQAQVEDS

[23] = test system: MDA-MB-468; assay: Cytotoxicity against human MDA-MB-468 cells after 48 hrs by SRB assay; type: functional; conditions: MDA-MB-468, 48 h; method in brief: as §1
[24] = test system: HOP-92; assay: Cytotoxicity against human HOP92 cells after 48 hrs by SRB assay; type: functional; conditions: HOP-92, 48 h; method in brief: as §1
[25] = test system: UACC-257; assay: Cytotoxicity against human UACC257 cells after 48 hrs by SRB assay; type: functional; conditions: UACC-257, 48 h
Method in brief: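 NCI-60 panel, five doses at 1-log steps from 10−4 to 10−8 M. Cells grown in RPMI 1640 with 5% FBS and 2 mM L-glutamine, seeded at 5000–40 000 cells/well and preincubated 24 h. Tz plates were TCA-fixed at drug addition. Drug exposure 48 h at 37 °C, then TCA fixation, 0.4% SRB stain and absorbance at 515 nm. GI50 taken from percent growth relative to Tz and control.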

[26] = test system: NCI/ADR-RES; assay: Cytotoxicity against human NCI-ADR-RES cells after 48 hrs by SRB assay; type: functional; method in brief: as §1
[27] = test system: HCT-116; assay: Cytotoxicity against human HCT116 cells after 48 hrs by SRB assay; type: functional; conditions: HCT-116, 48 h; method in brief: as §1
[28] = read-out: LC50 (the source's name)

Chain of Ephrin type-A receptor 5 (Homo sapiens) (P54756 whole entry): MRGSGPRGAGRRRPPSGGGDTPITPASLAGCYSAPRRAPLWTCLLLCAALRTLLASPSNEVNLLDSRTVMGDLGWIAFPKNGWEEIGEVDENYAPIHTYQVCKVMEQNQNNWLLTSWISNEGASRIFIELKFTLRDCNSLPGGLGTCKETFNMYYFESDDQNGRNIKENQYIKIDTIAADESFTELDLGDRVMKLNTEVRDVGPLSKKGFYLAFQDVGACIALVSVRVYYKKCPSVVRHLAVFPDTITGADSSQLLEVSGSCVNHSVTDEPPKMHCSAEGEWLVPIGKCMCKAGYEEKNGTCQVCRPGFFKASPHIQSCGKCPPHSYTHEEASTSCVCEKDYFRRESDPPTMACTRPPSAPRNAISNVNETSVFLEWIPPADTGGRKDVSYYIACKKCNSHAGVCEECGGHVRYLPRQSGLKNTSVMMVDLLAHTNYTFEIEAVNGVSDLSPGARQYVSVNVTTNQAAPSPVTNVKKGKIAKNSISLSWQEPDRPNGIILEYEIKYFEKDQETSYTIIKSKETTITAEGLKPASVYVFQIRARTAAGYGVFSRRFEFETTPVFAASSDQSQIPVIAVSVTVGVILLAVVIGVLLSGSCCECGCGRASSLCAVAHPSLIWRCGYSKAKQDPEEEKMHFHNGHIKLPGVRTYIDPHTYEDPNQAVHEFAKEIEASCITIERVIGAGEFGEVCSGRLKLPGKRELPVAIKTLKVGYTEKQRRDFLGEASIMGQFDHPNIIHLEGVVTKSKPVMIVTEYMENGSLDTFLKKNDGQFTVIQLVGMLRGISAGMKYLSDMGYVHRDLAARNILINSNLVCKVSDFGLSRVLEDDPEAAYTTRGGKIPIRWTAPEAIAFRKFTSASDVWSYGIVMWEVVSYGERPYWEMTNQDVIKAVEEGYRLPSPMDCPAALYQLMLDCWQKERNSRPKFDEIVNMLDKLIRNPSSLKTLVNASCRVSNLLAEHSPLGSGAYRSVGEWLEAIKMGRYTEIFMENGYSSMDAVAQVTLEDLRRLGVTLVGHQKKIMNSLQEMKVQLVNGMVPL

With `COc1cc2ncnc(Oc3ccc(NC(=O)Nc4ccc(CN5CCOCC5)c(C(F)(F)F)c4)c4ccccc34)c2cc1OC` the inhibition [1] was “Active”, the inhibition of growth at 10 µM [2] was 97.1% and the GI50 [3] was 0.55 µM. For the same molecule, the TGI [3] was 10.7 µM, the CC50 [3, 28] was 81.3 µM and the GI50 [4] was 0.31 µM. For the same molecule, the TGI [4] was 3.8 µM, the CC50 [4, 28] was over 100 µM and the RatioGI50 [5] was 3.9 - 9.5. The GI50 [6] was 0.3 µM, the TGI [6] was 1.55 µM and the CC50 [6, 28] was 5.75 µM. For the same molecule, the GI50 [7] was 0.95 µM, the TGI [7] was 4.57 µM and the CC50 [7, 28] was 26.9 µM. It also gave a GI50 [8] of 1.15 µM, a TGI [8] of 7.41 µM and a CC50 [8, 28] of 34.7 µM. It also gave a GI50 [9] of 0.39 µM, a TGI [9] of 2.95 µM and a CC50 [9, 28] of over 100 µM. The GI50 [10] was 0.38 µM, the TGI [10] was 2.14 µM and the CC50 [10, 28] was over 100 µM. The GI50 [11] was 0.07 µM, the TGI [11] was 13.8 µM and the CC50 [11, 28] was over 100 µM. For the same molecule, the GI50 [12] was 0.33 µM, the TGI [12] was 11 µM and the CC50 [12, 28] was over 100 µM. For the same molecule, the GI50 [13] was 0.52 µM, the TGI [13] was 3.63 µM and the CC50 [13, 28] was over 100 µM. For the same molecule, the GI50 [14] was 1.78 µM, the TGI [14] was 12.6 µM and the CC50 [14, 28] was over 100 µM. The GI50 [15] was 0.79 µM, the TGI [15] was 5.37 µM and the CC50 [15, 28] was 26.9 µM. The GI50 [16] was 0.23 µM, the TGI [16] was 0.95 µM and the CC50 [16, 28] was 37.1 µM. It also gave a GI50 [17] of 0.38 µM, a TGI [17] of 3.39 µM and a CC50 [17, 28] of over 100 µM. For the same molecule, the GI50 [18] was 1.55 µM, the TGI [18] was 13.2 µM and the CC50 [18, 28] was 44.7 µM. For the same molecule, the GI50 [19] was 0.56 µM, the TGI [19] was 15.1 µM and the CC50 [19, 28] was 93.3 µM. It also gave a GI50 [20] of 1 µM, a TGI [20] of 9.55 µM and a CC50 [20, 28] of 42.7 µM. For the same molecule, the inhibition [21] was “Active”, the inhibition [22] was “Active” and the GI50 [23] was 0.23 µM. The TGI [23] was 2.82 µM, the CC50 [23, 28] was 72.4 µM and the GI50 [24] was 0.32 µM. It also gave a TGI [24] of 7.76 µM, a CC50 [24, 28] of 91.2 µM and a GI50 [25] of 0.79 µM. For the same molecule, the TGI [25] was 3.98 µM, the CC50 [25, 28] was 47.9 µM and the GI50 [26] was 0.76 µM. For the same molecule, the TGI [26] was 58.9 µM, the CC50 [26, 28] was over 100 µM and the GI50 [27] was 0.79 µM. The TGI [27] was 2.57 µM and the CC50 [27, 28] was 7.08 µM.
